Screens as filed in PubChem.
Rows were chosen to be rich in hits. Some 1.5% of all compounds tested hit in one or more screens of this group.
EBI2 block = antagonists of human EBI2 receptor. P32249. EBI2 beta-arrestin recruitment, luminescence, 7a,25-OHC stimulated. inhibition, % at 5 µM. 360,000 compounds, 0.81% hits. AID 651636; in the data active = inhibition above about 38%;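 note: enzyme fragment complementation signal reports receptor beta-arrestin coupling in cells; 0% = agonist plus DMSO wells and 100% = wells without agonist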
APJ antag = APJ receptor antagonism. P35414. inhibition, % at 20 µM. 330,000 compounds, 0.32% hits. CHO-K1 APJ beta-arrestin complementation, luminescence;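 active = inhibition above about 40% at 20 µM, limit read from the data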;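 note: cells challenged with 10 nM apelin-13 agonist together with compound; plate controls were apelin-13 plus DMSO wells for no effect and DMSO wells lacking apelin-13 for full effect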
Target sequence (P35414 whole entry, looked up): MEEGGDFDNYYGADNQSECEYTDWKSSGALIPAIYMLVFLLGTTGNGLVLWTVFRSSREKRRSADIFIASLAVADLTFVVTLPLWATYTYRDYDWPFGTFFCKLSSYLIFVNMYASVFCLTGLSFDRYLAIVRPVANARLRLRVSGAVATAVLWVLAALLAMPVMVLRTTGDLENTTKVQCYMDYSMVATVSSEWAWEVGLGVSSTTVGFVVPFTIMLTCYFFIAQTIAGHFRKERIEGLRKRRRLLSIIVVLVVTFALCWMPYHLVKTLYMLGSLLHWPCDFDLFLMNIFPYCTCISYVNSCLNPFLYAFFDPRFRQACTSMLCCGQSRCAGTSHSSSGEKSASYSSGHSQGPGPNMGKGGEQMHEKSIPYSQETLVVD
CCR6 antag = blocks CCL20-driven beta-arrestin recruitment at human CCR6. inhibition, % at 20 µM. 340,000 compounds, 0.49% hits. CHO-K1 CCR6 PathHunter beta-arrestin, luminescence, CCL20-stimulated;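 active = compounds whose inhibition of the agonist-driven luminescence signal at 20 µM reaches about 50%, limit read from the data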;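 note: cells stimulated with CCL20 at 14 nM final; plate controls were DMSO with CCL20 for no effect and DMSO without agonist for full effect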
APJ ag = activates the human apelin receptor APJ; CHO-K1 APJ PathHunter beta-arrestin, luminescence; 0% DMSO wells, 100% apelin; activation, % at 20 µM; 330,000 compounds, 0.11% hits;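 active = activation more than six SD over the plate average, tested at 20 µM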;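 note: 0% = DMSO alone and 100% = apelin-13 at 10 nM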
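Assay system: CHO-K1 cells stably expressing ProLink-tagged human APJ and arrestin–beta-gal acceptor. Compound dosing: 20 µM single point, 1% DMSO. Times: 16-18 h seeding, 90 min dark compound exposure, 60 min detection. Detection: beta-gal luminescence. Evaluation: APJ–arrestin association signal. Controls: negative DMSO alone, positive Apelin-13 at 10 nM.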
CXCR6 block = inhibitors of human CXCR6 receptor | O00574 | CHO-K1 PathHunter CXCR6 beta-arrestin, luminescence | inhibition, % at 20 µM | 360,000 compounds, 0.36% hits; in the data active = inhibition above about 34%, passing the limit was not always enough;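 note: antagonist mode with CXCL16 agonist at 10 nM final; 0% = 10 nM CXCL16 with DMSO and 100% = unstimulated wells without agonist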
EBI2 conf = confirmation of human EBI2 receptor antagonists; shares compounds with EBI2 block; EBI2 beta-arrestin luminescence, 7a,25-OHC antagonism; inhibition, % at 5 µM; 2,400 compounds, 29% hits; AID 651997;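 active = inhibition of at least 50%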
EBI2 agonist = EBI2 agonism counter-screen; shares compounds with EBI2 block; EBI2-expressing cells, agonist mode, luminescence, 60 min; 0% vehicle, 100% 7α,25-dihydroxycholesterol control; activation, % at 5 µM; 2,400 tested, under 10 active;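 active = activation of at least 50%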
bGal cs = counter-screen for EBI2 antagonists: E. coli beta-galactosidase inhibition. shares compounds with EBI2 block. purified beta-galactosidase, luminescent Galacton Star, 15 min. inhibition, % at 5 µM. 2,400 compounds, 1% hits. AID 652176;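 active = replicate-average signal at least 3 plate SD below neutral wells, shown as high inhibition, flagging enzyme-inhibiting false positives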;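 note: 0% = DMSO wells with enzyme and 100% = wells lacking enzyme; higher means stronger loss of beta-gal luminescence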
An asterisk follows results filed as active; x = not tested or not shown; ! = not active in a repeat.

SMILES	EBI2 block	APJ antag	CCR6 antag	APJ ag	CXCR6 block	EBI2 conf	EBI2 agonist	bGal cs
CCOC(=O)c1sc2nc(C)nc(NCc3ccc(F)cc3)c2c1C	45*	-9	2	1	4	43	0	-1
COc1ccc(/C=N/N2C(=N)SCC2=O)cc1	-1	1	-3	-1	9	x	x	x
COc1ccc(OCC(=O)N2CCN(C(=O)c3cccc4ccccc34)CC2)cc1	70*	-2	4	0	-6	38	-1	-13
O=C(NCc1ccccc1)c1ccc(CS(=O)Cc2ccc(Cl)cc2)o1 (stereo unspecified)	8	3	10	-2	11	x	x	x
COc1ccccc1N1CCN(S(=O)(=O)CCNC(=O)C2CCCC2)CC1	6	6	7	-3	7	x	x	x
O=C(CS)Nc1ccc2ccccc2c1	40*	x	8	x	-6	26	0	3
Cc1ccc(N=Nc2ccc(O)c3ncccc23)cc1	8	x	8	x	4	x	x	x
Cc1nc2ccc(C(=O)Nc3ccccc3Cl)cc2s1	-13	-27	10	1	3	x	x	x
Cc1ccc(CCNC(=O)C23CN(Cc4ccccc4)CC2C(c2ccc([N+](=O)[O-])cc2)=NO3)cc1 (stereo unspecified)	65*	-17	2	8	1	43	-1	-1
COc1ccc([C@H]2CC(=O)C=C(c3cccc4c3sc3ccccc34)C2)cc1OC	59*	-17	15	-2	1	16	0	-13
COC(=O)Cc1ccc(NC(=O)c2ccc3c(c2)C(=O)N(CC2CCCO2)C3=O)cc1 (stereo unspecified)	13	-12	11	19	-3	x	x	x
COc1c(C(=O)Nc2nnc(C3CC3)s2)csc1Cl	7	-24	13	2	-2	x	x	x
CCNC(=O)NC(=O)C(C)OC(=O)c1oc2ccccc2c1CSC1CCCCC1 (stereo unspecified)	44*	6	13	-4	-3	35	0	2
COc1ccc(-n2nnnc2C(c2cccc3ccccc23)N2CCN(C/C=C/c3ccccc3)CC2)cc1 (stereo unspecified)	63*	x	x	x	13	32	1	2
O=C(c1ccc(-n2cccn2)cc1)N1CCN(c2ncccc2C(F)(F)F)CC1	87*	-2	16	0	-3	80*	0	7
CCOC(=O)C1CCN(C(=O)CSc2ccc(Br)cc2)CC1	84*	-11	1	-2	7	54*	1	5
O=C(CCc1nc2ccccc2c(=O)[nH]1)NNC(=O)COc1ccc(Br)cc1	59*	14	16	-3	1	39	0	-7
COc1cc(NC(=O)c2cc3nc(C4CC4)cc(C(F)(F)F)n3n2)c(OC)cc1Cl	38*	-10	8	-2	4	7	-1	-11
Cc1ccc(C)c(S(=O)(=O)N2CCN(CC(=O)Nc3ccc4c(c3)CCC4)CC2)c1	47*	-9	13	-4	-1	29	1	5
CCOC(=O)Cn1cc(/C=C/[N+](=O)[O-])c2ccccc21	-31	4	21	-1	-4	x	x	x
COc1cccc(Oc2nc(-c3ccncc3)nc3ccccc23)c1	44*	-11	10	1	6	5	1	9
O=C(COc1cccnc1[N+](=O)[O-])Nc1cccc(Br)c1	-5	9	10	-2	1	x	x	x
CNC(=O)/C(C#N)=C/c1ccc(-c2nc3ccccc3s2)o1	53*	5	5	0	1	30	-1	-11
Cc1noc(NS(=O)(=O)c2ccc(NC(=O)Cc3ccc([N+](=O)[O-])cc3)cc2)c1C	6	-15	11	4	12	x	x	x
Cc1ccccc1NC(=O)c1nc(S(C)(=O)=O)ncc1Cl	24	4	28	-5	35	x	x	x
SMILES	EBI2 block	APJ antag	CCR6 antag	APJ ag	CXCR6 block	EBI2 conf	EBI2 agonist	bGal cs
Cc1ccc(/C=N/NC(=S)NC2CCS(=O)(=O)C2)cc1 (stereo unspecified)	44*	17	1	4	-8	44	1	7
Cc1ccc(S(=O)(=O)N2CCC(=O)N([C@H](COCc3ccc(Cl)c(Cl)c3)Cc3ccccc3)CC2)cc1	39	x	x	x	6	x	x	x
Cc1nc(Cl)cc(CS(=O)(=O)c2ccc(Cl)cc2)n1	-15	14	-10	-3	1	x	x	x
COc1ccc(-n2c(Cc3cccn3C)nnc2SCC(=O)Nc2cc(Cl)ccc2OC)cc1	58*	19	7	-3	4	27	0	10
COc1ccc(NC(=O)c2cncn2-c2ccccc2)cc1	6	17	18	3	0	x	x	x
CN(CCCS(=O)(=O)[O-])c1ccc(/C=C/c2ccc3ccccc3[n+]2C)cc1	-4	17	17	-5	1	x	x	x
Cc1ccc(Nc2nnc(SC(C)C(=O)NCC3CCCO3)s2)cc1C (stereo unspecified)	46*	17	0	-10	-6	24	-1	-15
Cc1ccc(Nc2nnc(SCC3CCCCO3)s2)cc1 (stereo unspecified)	59*	20	5	2	0	37	-2	-7
Cc1ccc(/C=C/C(=O)N2CCC(Cc3ccccc3)CC2)cc1	96*	-3	-4	0	1	86*	2	7
CCOC(=O)c1cnn(-c2nc(-c3ccc(C)cc3)cs2)c1C(F)(F)F	45*	x	10	x	-4	3	0	-7
CCN(Cc1ccccc1)c1ccccc1	0	x	18	x	-1	x	x	x
Cc1ccc(S(=O)(=O)N2CCN(C(=O)CCC(=O)NCc3cccc(C(F)(F)F)c3)CC2)cc1	-1	-40	4	1	2	x	x	x
CCn1c(SCC(=O)NNC(=O)c2ccc(OC)cc2)nnc1-c1cccnc1	59*	2	16	-3	7	15	1	2
COc1ccc(N(C(=O)Cn2nnc(-c3ccc(Cl)cc3)n2)C(C(=O)NCC2CCCO2)c2ccncc2)cc1 (stereo unspecified)	9	1	0	-2	5	x	x	x
